A short description of series [1]: melting temperature; fluorescence melt of hairpins on a sequencing array, two-state fit, raised by 9.35 °C to match UV melts. The settings on record: sodium 0.088 M. Summed up: (§1)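 Library hairpins on a sequenced MiSeq flow cell carried annealed Cy3 and quencher oligos, and their Cy3 fluorescence was imaged in 50 mM Na-HEPES pH 8.0 with 25 mM NaCl, in 2.5 °C steps up to 60 °C. Signals were normalised to Cy3 before quenching and to control constructs. Melting temperature and folding enthalpy were obtained from bootstrapped two-state fits, combined by inverse-variance weighting across four replicates, and the fitted temperatures were then raised by 9.35 °C to match UV melts.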

A short description of series [2]: folding enthalpy; higher = less favourable; fluorescence melt of hairpins on a sequencing array, two-state fit. The settings on record: sodium 0.088 M. Summed up: as §1

On to GCAGGGCGAAAGCACAGC ((.(.((....)).).)), for which the Tm in series [1] was 56.8 °C. Further, the folding enthalpy in series [2] is -20.6 kcal/mol.
The matching figures for GCAGGGCGAAAGCAGTGC (((..((....))..))): 56.7 °C and -18.3 kcal/mol.
With GCAGGGCGAAAGCATTGC (((..((....))..))), in series [1], the Tm was found to be 53 °C. Further, the folding enthalpy in series [2] is -19.6 kcal/mol.
The matching figures for GCAGGGCGAAAGCCAGGC ((..(((....)))..)): 60.1 °C and -19.3 kcal/mol.
The matching figures for GCAGGGCGAAAGCCCCGC ((.((((....)))).)): 62.8 °C and -14.5 kcal/mol.
The matching figures for GCAGGGCGAAAGCCGGGC ((..(((....)))..)): 56.9 °C and -17.4 kcal/mol.
Take GCAGGGCGAAAGCCTCGC ((..(((....)))..)): the Tm in series [1] was found to be 52 °C. In series [2], the folding enthalpy was -16.4 kcal/mol.
On to GCAGGGCGAAAGCGCGGC ((.(.((....)).).)), for which the Tm in series [1] came out at 62.9 °C. Also, in series [2], the folding enthalpy was -29.2 kcal/mol.
For GCAGGGGGAAACCCCTAC (.(((((....))))).), in that order: 35.4 °C and -14.2 kcal/mol.
Consider GCAGGGGGAAACTCCTGC (((((.(....).))))), for which, in series [1], the Tm was found to be 57.6 °C. The folding enthalpy in series [2] is -43.4 kcal/mol.
Take GCAGTAACGAAAGTTTGC (((..(((....)))))): the Tm in series [1] was 37.6 °C. Moreover, the folding enthalpy in series [2] is -21.9 kcal/mol.
The matching figures for GCAGTAGCGAAAGCTTGC (((..(((....)))))): 45 °C and -17.8 kcal/mol.
For GCAGTAGGAAACTACCGC ((.((((....)))).)), in that order: 41 °C and -22.5 kcal/mol.
As to GCAGTAGGAAACTACTAC (.(((((....))))).), the Tm in series [1] was 32.2 °C. Moreover, the folding enthalpy in series [2] is -17.2 kcal/mol.
GCAGTCGAAAGACAATGC ((((((....)))..))): the Tm in series [1] is 44.4 °C. For the same sequence, the folding enthalpy in series [2] is -20.1 kcal/mol.
On to GCAGTCGAAAGACAGTGC ((((((....)))..))), for which, in series [1], the Tm came to 45.1 °C. For the same sequence, the folding enthalpy in series [2] was -18.4 kcal/mol.
The matching figures for GCAGTCGAAAGACGATGC ((((((....)))..))): 46.5 °C and -18 kcal/mol.
The matching figures for GCAGTCGAAAGACTGTGC ((((((....)))..))): 55.3 °C and -18.3 kcal/mol.
For the sequence GCAGTGAAAACTGC (((((....))))), the Tm in series [1] is 61.2 °C. In series [2], the folding enthalpy was -28.1 kcal/mol.
Consider GCAGTGCGAAAGCAGGGC ((..(((....)))..)), for which the Tm in series [1] stood at 58.4 °C. Further, in series [2], the folding enthalpy was -21.6 kcal/mol.
For GCAGTGCGAAAGCATAGC ((..(((....)))..)), in that order: 55.4 °C and -15.8 kcal/mol.
Consider GCAGTGCGAAAGCCATGC (((..((....))..))), for which, in series [1], the Tm came out at 51.1 °C. For the same sequence, in series [2], the folding enthalpy is -16.4 kcal/mol.
On to GCAGTGCGAAAGCGGTGC (((..((....))..))), for which the Tm in series [1] was determined as 63.9 °C. Further, the folding enthalpy in series [2] was -39.5 kcal/mol.
For the sequence GCAGTGGGAAACCACCGC ((.((((....)))).)), the Tm in series [1] came to 48.8 °C. Moreover, in series [2], the folding enthalpy is -23.4 kcal/mol.
Take GCAGTGGGAAACCGCTGC ((((.((....)).)))): the Tm in series [1] came out at 62.1 °C. The folding enthalpy in series [2] was -49.4 kcal/mol.
Regarding GCAGTTGGAAACAACTGC (((((((....))))))), in series [1], the Tm worked out at 62.5 °C. The folding enthalpy in series [2] is -63.5 kcal/mol.
Take GCAGTTGGAAACAGCTGC ((((.((....)).)))): the Tm in series [1] is 54.5 °C. Also, the folding enthalpy in series [2] is -31.9 kcal/mol.
Consider GCAGTTGGAAACGACTGC (((((.(....).))))), for which the Tm in series [1] came to 55.3 °C. Also, the folding enthalpy in series [2] is -39.5 kcal/mol.
The matching figures for GCATAACGAAAGTTGTGC (((.(((....))).))): 54.7 °C and -54.7 kcal/mol.
GCATAACGAAAGTTTGC (((.(((....)))))): the Tm in series [1] came out at 46 °C. Also, the folding enthalpy in series [2] was -25.8 kcal/mol.
As to GCATAACGAAAGTTTTGC (((.(((....))).))), the Tm in series [1] came to 48.8 °C. Further, the folding enthalpy in series [2] was -30.7 kcal/mol.
For GCATAAGAAATTATGC ((((((....)))))), in that order: 46.3 °C and -28.6 kcal/mol.
As to GCATACCGAAAGGTTTGC (((.(((....))).))), the Tm in series [1] came out at 54.4 °C. Further, in series [2], the folding enthalpy is -42.2 kcal/mol.
For GCATACGAAAGTAAATGC ((((((....)))..))), in that order: 42.6 °C and -30 kcal/mol.
The matching figures for GCATACGAAAGTAAGTGC ((((((....)))..))): 34.5 °C and -21.4 kcal/mol.
The matching figures for GCATACGAAAGTATTTGC ((((((....)))..))): 32.9 °C and -17.1 kcal/mol.
Take GCATAGACGAAAGTCTGC (((..(((....)))))): the Tm in series [1] worked out at 46.3 °C. Further, the folding enthalpy in series [2] was -15.5 kcal/mol.
For GCATAGCGAAAGCAACGC ((.(.((....)).).)), in series [1], the Tm stood at 35.6 °C. The folding enthalpy in series [2] was -12 kcal/mol.
For the sequence GCATAGCGAAAGCATTGC (((..((....))..))), the Tm in series [1] was 50.7 °C. Moreover, in series [2], the folding enthalpy is -18.4 kcal/mol.
On to GCATAGCGAAAGCCCTGC (((..((....))..))), for which the Tm in series [1] came out at 29.5 °C. Moreover, the folding enthalpy in series [2] is -7.04 kcal/mol.
As to GCATAGCGAAAGCGACGC ((.(.((....)).).)), the Tm in series [1] turned out to be 63.7 °C. In addition, the folding enthalpy in series [2] was -34.1 kcal/mol.
The matching figures for GCATAGCGAAAGCGGTGC (((..((....))..))): 63.6 °C and -32.6 kcal/mol.
With GCATAGCGAAAGCTACGC ((.((((....)))).)), the Tm in series [1] was determined as 52.9 °C. The folding enthalpy in series [2] was -20.3 kcal/mol.
For GCATAGGCGAAAGCCTGC (((..(((....)))))), in that order: 49 °C and -13.5 kcal/mol.
The matching figures for GCATATACGAAAGTATGC (((..(((....)))))): 41.5 °C and -22.3 kcal/mol.
On to GCATATGGAAACATGTGC (((.(((....))).))), for which the Tm in series [1] is 49 °C. The folding enthalpy in series [2] is -36.6 kcal/mol.
For GCATCACGAAAGTGTTGC (((.(((....))).))), in that order: 55 °C and -44 kcal/mol.
The matching figures for GCATCAGAAATGATGC ((((((....)))))): 57.9 °C and -38.7 kcal/mol.
For the sequence GCATCCACGAAAGTGTGC (((..(((....)))))), in series [1], the Tm was 37.6 °C. Further, the folding enthalpy in series [2] is -14.3 kcal/mol.
As to GCATCCGAAAGGAACTGC ((((((....)))..))), the Tm in series [1] was found to be 33.5 °C. For the same sequence, in series [2], the folding enthalpy was -17.1 kcal/mol.
The matching figures for GCATCCGAAAGGAATGC ((((((....))).))): 55.4 °C and -32.3 kcal/mol.
The matching figures for GCATCCGAAAGGATTGC ((((((....))).))): 53.8 °C and -16.6 kcal/mol.
Regarding GCATCCGAAAGGATTTGC ((((((....)))..))), the Tm in series [1] was 43.9 °C. Further, the folding enthalpy in series [2] is -18.5 kcal/mol.
The matching figures for GCATCCGGAAACAGATGC (((((.(....).))))): 45 °C and -36.8 kcal/mol.
The matching figures for GCATCCGGAAACGAATGC ((((.((....)).)))): 45.5 °C and -44.1 kcal/mol.
For GCATCGCGAAAGCAATGC ((((.((....)).)))), in that order: 60.2 °C and -24.6 kcal/mol.
On to GCATCGCGAAAGCAGTGC (((..((....))..))), for which the Tm in series [1] was 52.3 °C. In addition, in series [2], the folding enthalpy is -18 kcal/mol.
The matching figures for GCATCGCGAAAGCGCTGC (((.(((....))).))): 56 °C and -42 kcal/mol.
Regarding GCATCGCGAAAGCGTAGC ((..(((....)))..)), in series [1], the Tm worked out at 48.5 °C. Moreover, the folding enthalpy in series [2] is -17.1 kcal/mol.
With GCATCGCGAAAGCTAAGC ((.(.((....)).).)), the Tm in series [1] is 30.7 °C. The folding enthalpy in series [2] was -6.7 kcal/mol.
For GCATCGCGAAAGCTGTGC (((..((....))..))), the Tm in series [1] came out at 45.8 °C. In series [2], the folding enthalpy was -21.1 kcal/mol.
In the case of GCATCGGAAACGATGC ((((((....)))))), the Tm in series [1] amounted to 68.6 °C. For the same sequence, the folding enthalpy in series [2] was -35.8 kcal/mol.
For GCATCTCGAAAGAGCTGC (((.(((....))).))), in that order: 48.2 °C and -30.9 kcal/mol.
The matching figures for GCATCTCGAAAGAGTTGC (((.(((....))).))): 50.6 °C and -33.9 kcal/mol.
In the case of GCATCTTCGAAAGAATGC (((..(((....)))))), the Tm in series [1] worked out at 33.4 °C. Besides, the folding enthalpy in series [2] is -23.2 kcal/mol.
With GCATGACGAAAGTCTTGC (((.(((....))).))), the Tm in series [1] stood at 57.5 °C. Also, the folding enthalpy in series [2] is -38.3 kcal/mol.
For GCATGAGGAAACTCATGC (((((((....))))))), in that order: 65.3 °C and -40.3 kcal/mol.
Consider GCATGCCGAAAGGCTTGC (((.(((....))).))), for which the Tm in series [1] was 66.2 °C. In addition, in series [2], the folding enthalpy was -26.9 kcal/mol.
On to GCATGCGAAAGCAAGTGC ((((((....)))..))), for which, in series [1], the Tm came out at 46.8 °C. For the same sequence, the folding enthalpy in series [2] is -17.8 kcal/mol.
Regarding GCATGCGAAAGCAATGC ((((((....))).))), in series [1], the Tm worked out at 64.2 °C. Also, the folding enthalpy in series [2] was -31 kcal/mol.
As for GCATGCGAAAGCACCTGC ((((((....)))..))), the Tm in series [1] turned out to be 33 °C. In addition, the folding enthalpy in series [2] was -10.9 kcal/mol.
With GCATGCGAAAGCAGCTGC ((((((....)))..))), the Tm in series [1] is 54 °C. The folding enthalpy in series [2] is -17.9 kcal/mol.
The matching figures for GCATGCGAAAGCATGTGC ((((((....)))..))): 64 °C and -15.5 kcal/mol.

These data come from the array DNA melting data of Ke et al. (doi:10.1101/2024.01.08.574731).
